Experimental findings from ChEMBL document CHEMBL4152311, “Structure-activity relationship studies and pharmacological characterization of N5-heteroarylalkyl-substituted-2-(2-furanyl)thiazolo[5,4-d]pyrimidine-5,7-diamine-based derivatives as inverse agonists at human A2A adenosine receptor” (Eur J Med Chem, 2018) are described below.

Assay [1] addresses T1, Adenosine receptor A1 (Homo sapiens) (UniProt P30542).
T1 sequence (whole entry): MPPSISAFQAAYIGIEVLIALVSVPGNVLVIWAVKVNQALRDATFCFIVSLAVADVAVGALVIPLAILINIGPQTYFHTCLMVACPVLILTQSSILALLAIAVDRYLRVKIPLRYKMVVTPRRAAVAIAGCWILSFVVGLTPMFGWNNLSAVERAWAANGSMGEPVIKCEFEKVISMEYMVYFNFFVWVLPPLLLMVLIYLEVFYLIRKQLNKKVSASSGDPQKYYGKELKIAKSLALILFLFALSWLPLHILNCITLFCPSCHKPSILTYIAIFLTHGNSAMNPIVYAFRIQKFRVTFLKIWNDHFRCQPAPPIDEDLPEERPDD
In words: Inverse agonist activity at human adenosine A1 receptor expressed in CHO cells assessed as cAMP accumulation at 10 uM measured after 150 mins in presence of [3H]cAMP by scintillation counting method relative to control. It is filed as functional, cell-based. The method, boiled down: (§1)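 Intact CHO cells expressing human A1, A2B or A3 receptor (grown in DMEM F12) exposed to test compound at 10 μM under basal conditions, no agonist; cAMP measured by competitive protein binding with [3H]-cAMP. Result as percent of basal cAMP (basal = 100%); mean ± SEM.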
(In general: cAMP levels reflect the balance of adenylyl cyclase and phosphodiesterase activity.)

Assay [2] addresses T2, Adenosine receptor A3 (Homo sapiens) (UniProt P0DMS8).
T2 sequence (whole entry): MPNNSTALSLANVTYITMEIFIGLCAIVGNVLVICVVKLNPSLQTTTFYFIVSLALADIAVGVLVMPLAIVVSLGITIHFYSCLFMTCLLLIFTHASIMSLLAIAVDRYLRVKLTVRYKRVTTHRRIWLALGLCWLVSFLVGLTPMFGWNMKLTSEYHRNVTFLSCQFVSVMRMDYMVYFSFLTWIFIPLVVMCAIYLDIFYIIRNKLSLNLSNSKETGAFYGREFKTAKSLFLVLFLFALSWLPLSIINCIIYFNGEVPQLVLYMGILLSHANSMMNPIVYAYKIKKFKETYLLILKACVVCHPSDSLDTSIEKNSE
Description: Inverse agonist activity at human adenosine A3 receptor expressed in CHO cells assessed as cAMP accumulation at 10 uM measured after 150 mins in presence of [3H]cAMP by scintillation counting method relative to control. The class given is functional, cell-based. The method, boiled down:
as §1

Assay [3] concerns the target T3, Adenosine receptor A2b (Homo sapiens) (UniProt P29275).
T3 sequence (whole entry): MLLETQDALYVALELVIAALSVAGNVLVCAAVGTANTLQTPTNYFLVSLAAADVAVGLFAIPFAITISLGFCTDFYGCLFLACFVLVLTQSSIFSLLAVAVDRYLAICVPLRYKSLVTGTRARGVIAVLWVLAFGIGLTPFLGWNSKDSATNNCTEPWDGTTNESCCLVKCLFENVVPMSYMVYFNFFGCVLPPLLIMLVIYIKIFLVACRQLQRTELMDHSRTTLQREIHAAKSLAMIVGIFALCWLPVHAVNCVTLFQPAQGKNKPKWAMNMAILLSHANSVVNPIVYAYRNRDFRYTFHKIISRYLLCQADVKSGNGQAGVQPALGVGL
In words: Inverse agonist activity at human adenosine A2B receptor expressed in CHO cells assessed as cAMP accumulation at 10 uM measured after 150 mins in presence of [3H]cAMP by scintillation counting method relative to control. The class given is functional, cell-based. In a few lines:
as §1

Assay [4] deals with T4, Adenosine receptor A2a (Homo sapiens, UniProt P29274). In words: Displacement of [3H]ZM241385 from human adenosine A2A receptor expressed in CHO cell membranes measured after 60 mins by scintillation counting method. For orientation: Displacement assays read how much labelled ligand stays bound in the presence of the test substance.
The target of assay [5] is T5, Adenosine receptor A2b (Homo sapiens, UniProt P29275).
T5 sequence (P29275 whole entry): T3 sequence (whole entry)
Description: Antagonist activity at human adenosine A2B receptor expressed in CHO cells assessed as inhibition of NECA-stimulated cAMP accumulation measured after 150 mins in presence of [3H]cAMP by scintillation counting method.

The target of assay [6] is T6, Adenosine receptor A3 (Homo sapiens, UniProt P0DMS8).
T6 sequence (P0DMS8 whole entry): T2 sequence (whole entry)
In words: Displacement of [125I]AB-MECA from human adenosine A3 receptor expressed in CHO cell membranes measured after 120 mins by scintillation counting method. The method, boiled down: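 Membranes from CHO cells transfected with the human receptor (A1 or A3) competed against [3H]DPCPX (A1) or [125I]AB-MECA (A3) over a range of test concentrations, per earlier-described method; percent inhibition taken at 10 μM.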

For assay [7], the target named is T7, Adenosine receptor A1 (Homo sapiens, UniProt P30542).
T7 sequence (P30542 whole entry): T1 sequence (whole entry)
Description: Displacement of [3H]DPCPX from human adenosine A1 receptor expressed in CHO cell membranes measured after 90 mins by scintillation counting method.

For assay [8], the target named is T4, Adenosine receptor A2a. Description: Antagonist activity against human adenosine A2A receptor expressed in CHO cells assessed as inhibition of CGS21680-stimulated cAMP accumulation measured after 150 mins in presence of [3H]cAMP by scintillation counting method. It is filed as functional, cell-based.
The target in assay [9] is T4, Adenosine receptor A2a. Description: Inverse agonist activity at human adenosine A2A receptor expressed in CHO cells assessed as inhibition of cAMP accumulation measured after 150 mins in presence of [3H]cAMP by scintillation counting method. It is filed as functional, cell-based.

T4 sequence (P29274 whole entry): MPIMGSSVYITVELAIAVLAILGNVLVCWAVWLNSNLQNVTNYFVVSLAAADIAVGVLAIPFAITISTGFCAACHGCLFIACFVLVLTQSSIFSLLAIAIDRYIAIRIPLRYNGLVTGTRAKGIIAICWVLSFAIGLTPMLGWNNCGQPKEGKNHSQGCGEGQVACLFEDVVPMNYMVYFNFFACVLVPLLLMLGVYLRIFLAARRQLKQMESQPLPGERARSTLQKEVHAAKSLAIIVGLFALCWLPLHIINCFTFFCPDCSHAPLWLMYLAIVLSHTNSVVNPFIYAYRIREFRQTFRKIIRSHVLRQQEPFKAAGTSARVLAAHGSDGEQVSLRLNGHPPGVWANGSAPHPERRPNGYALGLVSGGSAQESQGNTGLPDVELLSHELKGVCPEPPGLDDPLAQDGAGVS

On to `Nc1nc(NCCc2ccc(O)cc2)nc2nc(-c3ccco3)nn12`, for which the Activity in assay [1] was 101%; in [2], 105%.
In the case of `Nc1nc(NCc2ccco2)nc2sc(-c3ccco3)nc12`, the Activity in [3] was 101%; in assay [1], 101%; in assay [2], 104%. The same compound registered a KiH in [4] of 39 fM. Moreover, the KiL in [4] was determined as 1.73 nM.
As for `COc1cccc(CNc2nc(N)c3nc(-c4ccc(C)o4)sc3n2)c1`, the IC50 in assay [5] was determined as 120 nM. Also, the Ki in assay [6] came out at 160 nM; in assay [7], 70 nM; in assay [4], 144 nM.
For the compound `Nc1nc(NCc2cnccn2)nc2sc(-c3ccco3)nc12`, the Activity turned out to be 102% in assay [3], 102% in assay [1] and 98% in assay [2].
As for `Nc1nc(NCc2ccccn2)nc2sc(-c3ccco3)nc12`, the Activity in assay [3] worked out at 98%; in assay [1], 103%; in assay [2], 101%.
In the case of `Nc1nc(NCCc2ccco2)nc2sc(-c3ccco3)nc12`, the results for the Activity in assay [3], in assay [1] and in assay [2] were 103%, 95% and 97%, respectively.
As for `Cc1ccc(-c2nc3c(N)nc(NCc4cccs4)nc3s2)o1`, the concentration for half-maximal inhibition (IC50) in assay [5] was found to be 91 nM. Besides, the inhibition constant Ki came out at 15.3 nM in [6], 71 nM in assay [7] and 34 nM in assay [4].
For the compound `Nc1nc(NCc2cccnc2)nc2sc(-c3ccco3)nc12`, the Activity in assay [3] was 97%; in assay [1] it was 96%; in assay [2], 100%. The compound also gave a KiH in assay [4] of 217 fM. Also, in assay [4], the KiL was determined as 0.68 nM.
For `Nc1nc(NCc2ccsc2)nc2sc(-c3ccco3)nc12`, the Activity in [3] is 99%; in [1], 98%; in [2] it was 105%.
`COc1cccc(CNc2nc(N)c3nc(-c4cccs4)sc3n2)c1`: in assay [5], the IC50 amounted to 2770 nM. In addition, the inhibition constant Ki came to 430 nM in assay [6], 37 nM in assay [7] and 22 nM in [4].
On to `Nc1nc(NCc2ccncc2)nc2sc(-c3ccco3)nc12`, for which the Activity in [3] worked out at 103%; in assay [1], 103%; in [2], 102%.
Consider `Nc1nc(NCCc2cccs2)nc2sc(-c3ccco3)nc12`, for which the Activity in [3] turned out to be 99%; in assay [1], 100%; in [2] it was 94%. The compound also showed a KiH in assay [4] of 10.6 fM. In [4], the KiL worked out at 18 nM.
Turning to `Nc1nc(NCCc2cccnc2)nc2sc(-c3ccco3)nc12`, the Activity worked out at 97% in [3], 102% in assay [1] and 102% in [2].
Take `COc1ccccc1CNc1nc(N)c2nc(-c3ccc(C)o3)sc2n1`: the concentration for half-maximal inhibition (IC50) in assay [5] was 389 nM. Further, the inhibitory constant (Ki) in assay [6] amounted to 141 nM; in [7] it was 29 nM; in assay [4] it was 20 nM.
Consider `COc1ccccc1CNc1nc(N)c2nc(-c3cccs3)sc2n1`, for which the IC50 is 4570 nM in assay [5], 4.41 nM in [8] and 3.36 nM in [9]. Further, the values for the Activity in [3], in [1] and in assay [2] were 106%, 99% and 103%, respectively. The values for the Ki in assay [6], in assay [7] and in [4] were 275 nM, 17.3 nM and 2.24 nM, respectively.
Regarding `Nc1nc(NCc2cccs2)nc2sc(-c3cccs3)nc12`, the IC50 was determined as 547 nM in assay [5], 17.6 nM in assay [8] and 13.2 nM in [9]. In addition, the Activity in assay [3] is 96%; in [1] it was 97%; in assay [2], 99%. Moreover, the figures for the inhibition constant Ki in [6], in [7] and in [4] were 38 nM, 73 nM and 10.1 nM, respectively.
Take `Nc1nc(NCc2cccs2)nc2sc(-c3ccco3)nc12`: the Activity in assay [3] was determined as 99%; in assay [1], 98%; in assay [2], 96%. In assay [4], this compound displayed a KiH of 10.7 fM. Besides, the KiL in assay [4] came out at 3.82 nM.

As a reminder, the IC50 is the concentration at which inhibition is half-maximal. One may read the Ki as a dissociation constant, usually derived from enzyme kinetics or from competition with a known ligand.
